Source: PubChem (several laboratories)
KCNQ1 inh – inhibitors of human KCNQ1 channel, primary screen, cell-based, thallium flux, high-throughput; Potassium voltage-gated channel subfamily KQT member 1 (Homo sapiens), P51787; CHO-K1 KCNQ1, FluxOR thallium flux fluorescence; active compounds read high; B-score at 10 µM; hit rate 1.3% among 310,000; AID 2642, 2010;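 active = compounds whose thallium flux B-score, printed positive for inhibition, exceeds three library SD while starting fluorescence stays within three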;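 also: channel opened by potassium depolarization with thallium stimulus after 20 min compound exposure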
KCNK3 inh – human KCNK3 channel inhibitors, primary screen, CHO cells, FluxOR thallium flux, B-score | Potassium channel subfamily K member 3 (Homo sapiens), O14649 | FluxOR fluorescence; active compounds read low | B-score at 10 µM | hit rate 0.84% among 340,000 | AID 602410, 2012;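 active = B-score under library mean minus 4 SD, starting fluorescence ratio at most library mean plus 5 SD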;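 also: more negative B-score means stronger inhibition of thallium flux through KCNK3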
hERG protect – hERG rescue from dofetilide block, primary screen, cell-based, CHO-hERG, FluxOR thallium flux, dofetilide IC70 | AID 1511, 2009 | activation (rescue from dofetilide block), less the hit threshold, % at 10 µM | dofetilide IC70 present | Voltage-gated inwardly rectifying potassium channel KCNH2 (Homo sapiens), Q12809 | hit rate 0.51% among 310,000;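 active = activation above the mean of controls blocked by dofetilide plus 5 SD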;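 also: thallium influx through hERG after potassium depolarization seen as dye fluorescence rise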
Cl transport mod – KCC2 cotransporter modulators, thallium flux, primary screen, cell-based, HEK293 KCC2, FluoZin-2 fluorescence, MLSMR; Solute carrier family 12 member 5 (Homo sapiens), Q9H2X9; B-score of Tl+ flux slope (higher = more flux/activation; lower = inhibition) at 10 µM; AID 1456, 2008; KCC2 cells, thallium flux FluoZin-2 fluorescence; hit rate 2.2% among 190,000;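 active = thallium flux slope and its plate-corrected score both differing from the plate sample mean at a set confidence after two filtering rounds, in either direction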;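 also: slope of fluorescence scaled to starting intensity during 10 to 20 s after thallium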
KCNQ1 pot – potentiators or activators of KCNQ1 channel, primary screen, cell-based, thallium flux, high-throughput | Potassium voltage-gated channel subfamily KQT member 1 (Homo sapiens), P51787 | CHO-K1 KCNQ1, thallium flux FluxOR fluorescence; active compounds read high | B-score at 10 µM | hit rate 0.35% among 310,000 | AID 2648, 2010;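 active = fluorescence ratio B-score, a plate-corrected score, at least three library SD, with initial intensity B-score within 5 SD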
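Doses: Single concentration per compound, DMSO matched to controls | Test system: KCNQ1-transfected CHO-K1 cells | Timing: 90 min dye loading and 20 min compound exposure, both at room temperature | Measured by: Kinetic FluxOR thallium fluorescence, 10-s 1-Hz baseline, 110-s post-stimulus read | Medium: Assay buffer with matched DMSO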
KCNK9 block – KCNK9 potassium channel inhibitors, primary screen, HEK293 cells, thallium flux | hit rate 1.2% among 310,000 | Potassium channel subfamily K member 9 (Homo sapiens), Q9NPC2 | B-score at 10 µM | FluxOR thallium flux fluorescence; active compounds read low | AID 488922, 2010;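 active = ratio B-score over 3 SD below the library mean, with starting fluorescence within 5 SD of its mean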;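 also: negative B-score means less thallium flux so channel inhibition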
KCC2 sec1 – KCC2 modulators in sodium-free buffer, confirmation, cell-based, HEK293 KCC2, thallium flux, secondary assay; shares compounds with Cl transport mod; FluoZin2 fluorescence; active compounds read high; normalised thallium flux (F/F0 slope) at 10 µM; hit rate 15% among 3,700; AID 1713, 2009;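 active = thallium flux slope above the same plate's solvent-only control mean plus 3 SD; inconclusive = the two replicate wells disagree; inactive = no significant difference from solvent-only control wells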
KCC2 bumet counter – thallium flux persisting under bumetanide in KCC2 cells, confirmation, counter-screen for KCC2 modulator project, cell-based, HEK293 KCC2, FluoZin2, secondary assay 3; hit rate 49% among 3,700; normalized thallium flux at 10 µM; HEK293-KCC2 + bumetanide/ouabain; active compounds read high; shares compounds with Cl transport mod;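 active = thallium entry rate above the same plate's blocked-transporter control wells by more than 3 SD; inconclusive = the two repeat wells disagree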;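 also: raw slope of fluorescence over initial fluorescence between 10 and 20 s after thallium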
KCC2 secondary2 – KCC2 modulators without ouabain present, confirmation, cell-based, HEK293 KCC2, thallium flux, FluoZin2, secondary assay 2 | shares compounds with Cl transport mod | thallium flux FluoZin2 fluorescence; actives lie on both sides; F/F0 rise rate, 10–20 s post-thallium | normalized thallium flux at 10 µM | hit rate 23% among 3,700;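 active = thallium flux slope more than 3 SD above or below the plate's solvent-only control mean, mostly below; inconclusive = the two repeat wells disagreed; inactive = no significant shift from solvent-only controls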;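 also: raw slope with 0.1% DMSO as baseline and bumetanide as block control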
HEK293 Tl flux – thallium flux modulation in parental HEK cells, confirmation, counter-screen for KCC2 modulator project, cell-based, counterscreen 1 | thallium flux rate (normalised fluorescence) at 10 µM | AID 1716, 2009 | hit rate 46% among 3,700 | HEK293 parental cells, thallium flux FluoZin2, ouabain; baseline-ratio fluorescence slope, 10–20 s after thallium | shares compounds with Cl transport mod;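 active = thallium flux rate significantly above the same plate's solvent-only control wells, beyond their mean plus 3 SD; inconclusive = the two replicate wells gave conflicting results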
KCC2 retest ouab – KCC2 inhibitors and activators, ouabain retest, confirmation, HEK-KCC2 cells; hit rate 48% among 3,700; shares compounds with Cl transport mod; raw Tl+ flux slope (below DMSO = inhibition, above = activation) at 10 µM; HEK293-KCC2, thallium flux FluoZin2 fluorescence; bidirectional: low = inhibitor, high = activator;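 active = thallium flux slope beyond 3 SD from same-plate DMSO control mean in most replicates, usually higher, sometimes lower; inconclusive = repeat tests gave conflicting results; inactive = no significant difference from controls in most replicates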;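 also: slope of initial-normalized fluorescence between seconds 10 and 20 after thallium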
HEK293 Tl flux2 – native HEK Tl+ uptake effects, second counter-screen – HEK cells, counterscreen 2, counter-screen for KCC2 modulator project, confirmation; shares compounds with Cl transport mod; HEK293 parental, thallium flux FluoZin-2 fluorescence slope; thallium flux slope at 10 µM; hit rate 33% among 3,700; AID 1718, 2009;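 active = thallium flux slope above the same plate's solvent-control mean plus 3 SD in both duplicate wells; inconclusive = duplicate wells that disagreed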;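 also: run without ouabain in cells lacking the KCC2 cotransporter; slope of fluorescence scaled to its starting value between 10 and 20 s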
The depositor's hits bear a star; i = inactive; ? = inconclusive; . = no result shown. Only some compounds are listed: those with a hit (about 4.1% of all), similar ones and a draw of the others.

SMILES	KCNQ1 inh	KCNK3 inh	hERG protect	Cl transport mod	KCNQ1 pot	KCNK9 block	KCC2 sec1	KCC2 bumet counter	KCC2 secondary2	HEK293 Tl flux	KCC2 retest ouab	HEK293 Tl flux2
CCCCn1c(SCC(=O)Nc2ccc3c(c2)CCC3)nc2ccccc2c1=O	i	i	-11	9*	i	i	0.0061	0.014*	0.036	0.017*	?	0.02*
CCOC(=O)c1cc2ccc3ccccc3c2oc1=O	i	i	-6	.	i	i	.	.	.	.	.	.
CC1CN(C(=O)COC(=O)/C=C/c2cccc([N+](=O)[O-])c2)CC(C)O1 (configuration not stated)	.	i	.	.	.	.	.	.	.	.	.	.
Cc1ccc(CSc2nnc(SCC(=O)N/N=C/c3c(C)nn(-c4ccccc4)c3C)s2)cc1	i	i	-14	-2.2	i	i	.	.	.	.	.	.
O=C(N[C@@H](Cc1ccccc1)C(=O)OCc1ccccc1)c1nc[nH]c1C(=O)N1CCNCC1	.	i	.	.	.	.	.	.	.	.	.	.
O=C(N/N=C\c1ccccn1)c1ccccc1O	i	i	-7	5.4*	i	i	0.019	0.013*	?	0.015*	0.022*	0.017*
CN(CCCn1c(=S)[nH]c2ncccc2c1=O)Cc1ccccc1	i	i	-16	15*	i	i	?	0.057*	0.036	0.022*	0.057*	0.014*
COc1ccc(CNC(=O)c2ccc(S(=O)(=O)NCc3ccco3)cc2)cc1	.	i	.	.	.	.	.	.	.	.	.	.
COc1ccc(CC(=O)N2CCN(C(=O)c3ccco3)CC2)cc1	i	i	-10	0.061	i	i	.	.	.	.	.	.
O=C(NNc1nc(-c2ccccc2)cs1)c1ccccc1	i	i	-12	-5.9*	i	i	0.011	?	0.025*	0.008	0.014*	0.011
CCOC(=O)/C(C#N)=C1/C=C(C)NC(c2ccccc2O)=N1	i	i	-8	-3.8*	i	i	0.0071	0.0036	0.022*	0.0053*	0.013*	?
